From ChEMBL document CHEMBL1138356, “Design and synthesis of human immunodeficiency virus entry inhibitors: sulfonamide as an isostere for the alpha-ketoamide group” (J Med Chem, 2007)

Legend:
[1] = tested on: Human immunodeficiency virus 1; assay: Antiviral activity against HIV1 pseudovirus in U87 cells expressing CD4 and CCR5 after 72 hrs by M33 pseudotyped assay; type: functional, organism-based, U-87MG ATCC; settings: Human immunodeficiency virus 1, U-87 MG
Outline: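 M33 pseudotyped viral attachment assay giving IC50 values. Specificity for HIV was judged by counter-screening against AMLV-pseudotyped virus at concentrations above 100× the M33 IC50.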

[2] = Cytotoxicity against human U87 cells expressing CD4 and CXCR4; type: cell-based, U-87MG ATCC
[3] = tested on: Human immunodeficiency virus; assay: Antiviral activity against HIV 584.000220 by viral replication assay; type: functional, organism-based; settings: Human immunodeficiency virus 1
[4] = tested on: Human immunodeficiency virus; assay: Antiviral activity against HIV 584.000063P1B by viral replication assay; type: functional, organism-based; settings: Human immunodeficiency virus 1
[5] = tested on: Human immunodeficiency virus; assay: Antiviral activity against HIV 208.000923 by viral replication assay; type: functional, organism-based; settings: Human immunodeficiency virus 1
[6] = tested on: Human immunodeficiency virus; assay: Antiviral activity against HIV 589.000049 by viral replication assay; type: functional, organism-based; settings: Human immunodeficiency virus 1
[7] = tested on: Human immunodeficiency virus; assay: Antiviral activity against HIV 589.000821 by viral replication assay; type: functional, organism-based; settings: Human immunodeficiency virus 1
[8] = tested on: Human immunodeficiency virus; assay: Antiviral activity against HIV 589.000033 by viral replication assay; type: functional, organism-based; settings: Human immunodeficiency virus 1
[9] = tested on: Human immunodeficiency virus; assay: Antiviral activity against HIV 584.000030 by viral replication assay; type: functional, organism-based; settings: Human immunodeficiency virus 1
[10] = tested on: Human immunodeficiency virus; assay: Antiviral activity against HIV 584.000039 by viral replication assay; type: functional, organism-based; settings: Human immunodeficiency virus 1
[11] = tested on: Human immunodeficiency virus; assay: Antiviral activity against HIV 584.000058 by viral replication assay; type: functional, organism-based; settings: Human immunodeficiency virus 1
[12] = tested on: Human immunodeficiency virus; assay: Antiviral activity against HIV 584.000088 by viral replication assay; type: functional, organism-based; settings: Human immunodeficiency virus 1
[13] = tested on: Human immunodeficiency virus; assay: Antiviral activity against HIV 584.000241 by viral replication assay; type: functional, organism-based; settings: Human immunodeficiency virus 1
[14] = tested on: Human immunodeficiency virus; assay: Antiviral activity against HIV 584.000016 by viral replication assay; settings: Human immunodeficiency virus 1

IC50 [1] [nM]	Structure (SMILES)	CC50 [2] [nM]	other results
8	COc1ccnc2[nH]cc(C(=O)C(=O)N3CCN(C(=O)c4ccccc4)C[C@H]3C)c12	> 40000	IC50 [3]: 4 nM; IC50 [4]: 37 nM; IC50 [5]: 1400 nM; IC50 [6]: 6 nM; IC50 [7]: 2800 nM; IC50 [8]: 28 nM; IC50 [9]: 31 nM; IC50 [10]: 400 nM; IC50 [11]: 58 nM; IC50 [12]: 14 nM; IC50 [13]: 118 nM; IC50 [14]: 40 nM
11000	CC1CN(C(=O)c2ccccc2)CCN1S(=O)(=O)c1c[nH]c2c(Cl)nccc12 (racemic)	> 40000	–
200	CC1CN(C(=O)c2ccccc2)CCN1S(=O)(=O)c1c[nH]c2c(-n3cncn3)nccc12 (racemic)	> 40000	–
> 40000	COc1cc2c(S(=O)(=O)N3CCN(C(=O)c4ccccc4)CC3C)c[nH]c2cn1 (racemic)	> 40000	–
300	CC1CN(C(=O)c2ccccc2)CCN1S(=O)(=O)c1c[nH]c2c(-n3cccn3)nccc12 (racemic)	> 40000	–
54	CC1CN(C(=O)c2ccccc2)CCN1S(=O)(=O)c1c[nH]c2c(-n3ccnn3)nccc12 (racemic)	> 40000	IC50 [3]: 2 nM; IC50 [4]: 460 nM; IC50 [5]: 465 nM; IC50 [6]: 46 nM; IC50 [7]: 330 nM; IC50 [8]: 492 nM; IC50 [9]: 267 nM; IC50 [10]: 1800 nM; IC50 [11]: 1400 nM; IC50 [12]: 116 nM; IC50 [13]: 8 nM; IC50 [14]: 513 nM
4600	CC1CN(C(=O)c2ccc3[nH]ccc3c2)CCN1S(=O)(=O)c1c[nH]c2ncccc12 (racemic)	> 40000	–
4600	CC1CN(C(=O)c2cccs2)CCN1S(=O)(=O)c1c[nH]c2ncccc12 (racemic)	> 40000	–
10000	CC1CN(C(=O)c2ccc3occc3c2)CCN1S(=O)(=O)c1c[nH]c2ncccc12 (racemic)	> 40000	–
12400	Cc1ccc(C(=O)N2CCN(S(=O)(=O)c3c[nH]c4ncccc34)C(C)C2)cc1 (racemic)	> 40000	–
12600	CC1CN(C(=O)c2ccc3scnc3c2)CCN1S(=O)(=O)c1c[nH]c2ncccc12 (racemic)	> 40000	–
> 40000	CC1CN(C(=O)c2ccccc2)CCN1S(=O)(=O)c1c[nH]c2c(Cl)nc(Cl)cc12 (racemic)	> 40000	–
160	CC1CN(C(=O)c2ccccc2)CCN1S(=O)(=O)c1c[nH]c2c(-n3ccnc3)nccc12 (racemic)	> 40000	–
5400	CC1CN(C(=O)c2cnc3ccccc3n2)CCN1S(=O)(=O)c1c[nH]c2ncccc12 (racemic)	> 40000	–
240	Cc1ncn(-c2nccc3c(S(=O)(=O)N4CCN(C(=O)c5ccccc5)CC4C)c[nH]c23)n1 (racemic)	> 40000	–
